Molecules are shown by their SMILES. pIC50: −log10 of the molar value. ≈ marks a conversion by molar mass, not a printed value. Calls of active or inactive are those of the source. The rule behind the calls is not given here.

From ChEMBL document CHEMBL4033788, “Novel Ligustrazine-Based Analogs of Piperlongumine Potently Suppress Proliferation and Metastasis of Colorectal Cancer Cells in Vitro and in Vivo” (J Med Chem, 2018) come the findings set out here.

In one series the test system is HT-29. Put plainly: Antiproliferative activity against human HT-29 cells after 72 hrs by MTT assay. The format is functional, cell-based. The settings on record: HT-29, 72 h. Summed up: (§1)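 Cells grown in RPMI 1640 with 10% FBS in 96-well plates overnight, then exposed to test agents in triplicate for 72 h. MTT (5 mg/mL stock) added for the last 4 h, formazan dissolved in DMSO, absorbance read at 570 nm. Inhibition = (1 − OD treated/OD control) × 100%.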
Background: Formazan colour is commonly taken as a measure of viable cells.

Series [1] in a line: Solubility of compound in phosphate buffer at pH 7.4 after 8 hrs by HPLC analysis. The format is physicochemical. In a few lines:
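Compound was shaken in 50 mM phosphate buffer (pH 7.4) at 20 °C, centrifuged, and the supernatant analysed by HPLC. Conditions were a C18 column, acetonitrile–water 60/40 (v/v) at 1.0 mL/min, with detection at 254 nm. Run in triplicate.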

Series [2] in a line: Half life in Sprague-Dawley rat at 20 mg/kg, iv after 4 hrs by LC-MS/MS analysis. The settings on record: in vivo. The format is ADME, organism-based.
A further series relates to U-87 MG. Put plainly: Antiproliferative activity against human U87MG cells after 72 hrs by MTT assay. The format is functional, cell-based, U-87MG ATCC. Summed up: as §1
The nature of series [3]: Acute toxicity in ICR mouse assessed as survival rate at 100 mg/kg, ip administered for 14 days relative to control. The format is organism-based. Particulars: in vivo.
Series [4] has as its system Mus musculus. Put plainly: Cardiotoxicity in BALB/c nude mouse xenografted with human HCT116 cells at 2.5 to 5 mg/kg, ip administered for 21 consecutive days. Particulars: in vivo. The format is toxicity, organism-based. In a few lines: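 Male BALB/c nude mice (3−5 weeks) inoculated sc with 1 × 10^7 HCT-116 cells; at tumour volume about 75 mm3 randomized (n = 8 per group) and dosed ip daily at 2.5 or 5 mg/kg for 21 consecutive days. Body weights monitored; liver, kidney, lung and heart inspected for size and morphology at sacrifice.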
(A xenograft is tissue or cells of one species grown in another, often human tumour cells in immunodeficient mice.)

Series [5] concerns HCT-116. In words: Antiproliferative activity against human HCT116 cells after 72 hrs by MTT assay. The format is functional, cell-based. The settings on record: HCT-116, 72 h. Summed up: as §1
A short description of series [6]: Induction of ROS accumulation in human CCD-841 cells at 10 uM after 3 hrs by DCFH-DA staining-based fluorescence microscopic analysis. The settings on record: ccd-841, 3 h. The format is cell-based. Summed up: (§2)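 HCT-116 or CCD-841 cells treated at 10 μM for 3 h, stained with DCFH-DA, and imaged by fluorescence microscopy for green-fluorescent cells.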
Series [7] concerns Mus musculus. In words: Toxicity in BALB/c nude mouse xenografted with human HCT116 cells assessed as loss of body weight at 4 mg/kg, ip administered thrice a week for 6 consecutive weeks. Format: organism-based. Particulars: in vivo. In a few lines: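 Lung metastasis model: HCT-116 cells in serum-free medium injected into tail vein of BALB/c nude mice, then randomized and given vehicle or compound ip (1, 2 or 4 mg/kg) three times a week. Body weight recorded weekly, survival monitored (n = 6); mice sacrificed after 40 days and lungs examined by H&E histology.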

Series [8] has as its system HCT-116. Put plainly: Cytotoxicity against human HCT116 cells at 2 to 50 nM after 24 to 48 hrs in presence of TGF-beta1 by MTT assay. The format is cell-based. Particulars: hct-116, 0.05 µM. In a few lines: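 HCT-116 cells exposed to TGF-β1 (10 ng/mL) alone or combined with test agent at 2, 10 or 50 nM for 24, 48 or 72 h. Viability read by MTT (formazan in DMSO, 570 nm).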

Series [9] has as its system HCT-116. Put plainly: Induction of ROS accumulation in human HCT116 cells at 10 uM after 3 hrs by DCFH-DA staining-based fluorescence microscopic analysis. Format: functional, cell-based. Summed up:
as §2

For a further series, the system named is SW-620. Put plainly: Antiproliferative activity against human SW620 cells after 72 hrs by MTT assay. Particulars: SW-620, 72 h. The format is functional, cell-based. Summed up: as §1
The test system of series [10] is HCT-116. In words: Inhibition of TGF-beta1-induced increase in expression levels of twist protein in human HCT116 cells after 48 hrs by Western blot analysis. Format: functional, cell-based. Summed up: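 HCT-116 cells (1 × 10^6/well, plated overnight) were exposed to TGF-β1 (10 ng/mL) for 48 h, with or without test compound; vehicle was 0.1% DMSO. Lysates (20 μg/lane) were run on 7.5% SDS-PAGE and blotted to PVDF, with primary antibody overnight at 4 °C and HRP/ECL detection. Band densities were normalised to β-actin across three independent experiments.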
In general terms: In western blotting, separated proteins are transferred to a membrane and probed.

In series [11] the test system is HCT-116. Put plainly: Inhibition of IL-1beta-mediated adhesion of human rhodamine 123-labeled HCT116 cells to HUVEC after 1 hr by fluoresence assay. Format: functional, cell-based. In a few lines:
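HUVEC monolayers pretreated with or without IL-1β (1 ng/mL) for 4 h, then washed. Rhodamine 123-labeled HCT-116 cells added with vehicle or test agent (2, 10, 50 nM) at 37 °C for 1 h. Non-adherent cells washed off; percent adhered cells determined by fluorescence microscopy. Three separate experiments.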

Series [12] is described as follows: Antiproliferative activity against human CCD-841 cells after 72 hrs by MTT assay. The format is cell-based. Particulars: CCD-841, 72 h. Summed up:
as §1

A further series concerns K562. Put plainly: Antiproliferative activity against human K562 cells after 72 hrs by MTT assay. The format is functional, cell-based. Particulars: K562, 72 h. In a few lines:
as §1

The test system of series [13] is HCT-116. Put plainly: Antitumor activity against human HCT116 cells xenografted in BALB/c nude mouse assessed as tumor growth inhibition at 5 mg/kg, ip administered daily for 21 consecutive days relative to control. Format: functional. Particulars: HCT-116, ip, read-out: TGI. In a few lines:
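Male BALB/c nude mice, 3–5 weeks old, inoculated subcutaneously with 1 × 10^7 HCT-116 cells. At about 75 mm³ tumor volume, randomized (n = 8/group) and dosed intraperitoneally daily. Volume by caliper as d² × D/2. At the end, tumors excised and weighed; inhibition = (Wcontrol − Wtreated)/Wcontrol × 100%.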

Another series relates to HCT-8. In words: Antiproliferative activity against human HCT8 cells after 72 hrs by MTT assay. The format is functional, cell-based. Particulars: HCT-8, 72 h. In a few lines:
as §1

The target of series [14] is Glycogen synthase kinase-3 beta (Homo sapiens) (UniProt P49841). In words: Inhibition of TGF-beta1-induced GSK-3beta phosphorylation in human HCT116 cells at 50 nM after 48 hrs by Western blot analysis. Format: cell-based. In a few lines:
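HCT-116 cells treated with or without TGF-β1 (10 ng/mL) for 48 h, with or without test agent. Lysates (20 μg/lane) run on 7.5% SDS-PAGE and transferred to PVDF. Probed for p-Akt (Ser473), Akt, p-GSK-3β (S9), GSK-3β, E-cadherin, MMP-9 and β-actin, detected by ECL. Densitometry relative to β-actin or total protein. Three independent experiments.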

Chain of Glycogen synthase kinase-3 beta (Homo sapiens) (P49841 whole entry, looked up): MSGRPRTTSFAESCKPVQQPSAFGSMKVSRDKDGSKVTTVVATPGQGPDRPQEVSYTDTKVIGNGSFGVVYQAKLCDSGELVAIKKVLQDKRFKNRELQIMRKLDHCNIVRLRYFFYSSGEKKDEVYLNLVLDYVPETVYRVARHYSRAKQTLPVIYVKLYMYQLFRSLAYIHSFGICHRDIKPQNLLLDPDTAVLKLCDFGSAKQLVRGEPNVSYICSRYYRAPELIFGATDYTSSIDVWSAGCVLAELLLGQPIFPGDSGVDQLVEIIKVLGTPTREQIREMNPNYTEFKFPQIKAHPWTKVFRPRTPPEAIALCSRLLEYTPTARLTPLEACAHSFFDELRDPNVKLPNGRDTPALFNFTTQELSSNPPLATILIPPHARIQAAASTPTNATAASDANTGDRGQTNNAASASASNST

The pIC50 is the IC50 on a negative log10 scale, so that one unit is a factor of ten. Low values mean a large IC50, high ones a small IC50. A word on the solubility: it is how much of the substance goes into solution per volume. A higher solubility goes with a readily soluble substance. A word on the half-life: it is the time in which the quantity being followed falls by half. Read a high half-life as slow loss. As for `Cc1nc(C)c(/C=C/C(=O)N2CCC=C(Cl)C2=O)nc1C`, the negative-log IC50 (pIC50) was 6.27 in the series with HT-29; 5.46 with U-87 MG; 6.52 in the series on HCT-116 [5]; 6.06 in the series with SW-620; 4.29 in [12]; 6.60 with K562. The same compound gave a negative logarithm of the IC50 (pIC50) in the series on HCT-8 of 5.92. Also, in [1], the solubility at 8 h came out at 74.6 µg/mL (≈ 244 µM). Further, in [2], the half-life was 2.17 h. In addition, in [3], the survival at 336 h was determined as 80%. Besides, the Activity entry in the series with Mus musculus [4] is listed as “Non-Toxic”; in series [6] it was “Toxic”; in the series with Mus musculus [7] it was “Non-Toxic”; in the series with HCT-116 [8], “Non-Toxic”. For the same compound, the outcome with HCT-116 [9] was Active. The inhibition entry in the series on HCT-116 [10] and with HCT-116 [11] was “Dose-dependent effect” throughout. Moreover, in the series on HCT-116 [13], the inhibition in vivo at 5 mg/kg was 71.4%.
With `COc1cc(/C=C/C(=O)N2CCC=CC2=O)cc(OC)c1OC` [PIPLARTINE], the pIC50 in the series on HT-29 is 5.58; in the series with U-87 MG it was 4.76; in the series with HCT-116 [5], 5.09; in the series on SW-620, 5.34; in series [12], 4.35; in the series on K562, 5.30. The negative logarithm of the IC50 (pIC50) in the series on HCT-8 is 5.39. Besides, in series [1], the solubility at 8 h is 0.32 µg/mL (≈ 1.01 µM). Besides, the half-life in series [2] was 2.87 h. Moreover, in [14], the inhibition result was “Active”. The Activity result was “Toxic” in [6], “Non-Toxic” in the series with Mus musculus [7] and “Non-Toxic” in the series on HCT-116 [8]. Moreover, the outcome in the series on HCT-116 [9] was Active. The inhibition in vivo at 5 mg/kg in the series on HCT-116 [13] was determined as 60.6%.
